Values joined by “and” are separate entries in the source; they are usually repeats but may differ in a detail not shown here. Equal values may be shown once.
Key:
Cavia porcellus [1] = organism: Cavia porcellus; experiment: Ability to induce allergic contact dermatitis in guinea pig at 7.6 umol (3 injections) and expressed as average skin reaction; type: functional
In short: (§1)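 Guinea pigs sensitized with the alkylcyclohexanediol in Freund complete adjuvant (3-injection schedule per curator). Elicitation by open epicutaneous test of the dose in ethanol. Read at 48 h on a scale: 0 none, 0.5 slight partial erythema, 1 erythema over the whole area, 2 erythema plus swelling, 3 swelling well beyond the area. FCA-treated control groups of eight animals.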

Cavia porcellus [2] = organism: Cavia porcellus; experiment: Ability to induce allergic contact dermatitis in guinea pig at 7.6 umol (5 injections)of the compound and expressed as no. of positive animals out of 16; type: functional
Cavia porcellus [3] = organism: Cavia porcellus; experiment: Allergic contact dermatitis in guinea pig at 7.6 umol (5 injections) and expressed as number of animals reading with a test intensity of 0.5; type: functional
In short: (§2)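 Sensitization by the FCAT method with five injections: the first sensitization was boosted by two injections of alkylcyclohexanediol in Freund complete adjuvant 1 week after the first test. Open epicutaneous challenge used the stated dose in ethanol, read at 48 h on a 0–3 erythema/swelling scale. Irritation thresholds were set on FCA-injected controls, with groups of eight per experiment.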

Cavia porcellus [4] = organism: Cavia porcellus; experiment: Allergic contact dermatitis in guinea pig at 7.6 umol (3 injections) and expressed as number of animals reading with a test intensity of 0; type: functional; in short: as §1
Cavia porcellus [5] = organism: Cavia porcellus; experiment: Allergic contact dermatitis in guinea pig at 7.6 umol (5 injections) and expressed as number of animals reading with a test intensity of 2; type: functional; in short: as §2
Cavia porcellus [6] = organism: Cavia porcellus; experiment: Allergic contact dermatitis in guinea pig at 3.8 umol (5 injections) and expressed as number of animals reading with a test intensity of 0; type: functional; in short: as §2
Cavia porcellus [7] = organism: Cavia porcellus; experiment: Allergic contact dermatitis in guinea pig at 3.8 umol (5 injections) and expressed as number of animals reading with a test intensity of 2; type: functional; in short: as §2
Cavia porcellus [8] = organism: Cavia porcellus; experiment: Allergic contact dermatitis in guinea pig at 3.8 umol (3 injections) and expressed as number of animals reading with a test intensity of 0; type: functional; in short: as §1
Cavia porcellus [9] = organism: Cavia porcellus; experiment: Allergic contact dermatitis in guinea pig at 3.8 umol (3 injections) and expressed as number of animals reading with a test intensity of 0.5; type: functional; in short: as §1
Cavia porcellus [10] = organism: Cavia porcellus; experiment: Allergic contact dermatitis in guinea pig at 3.8 umol (5 injections) and expressed as number of animals reading with a test intensity of 0.5; type: functional; in short: as §2
Cavia porcellus [11] = organism: Cavia porcellus; experiment: Ability to induce allergic contact dermatitis in guinea pig at 3.8 umol (5 injections) and expressed as average skin reaction; type: functional; in short: as §2
Cavia porcellus [12] = organism: Cavia porcellus; experiment: Allergic contact dermatitis in guinea pig at 7.6 umol (3 injections) and expressed as number of animals reading with a test intensity of 0.5; type: functional; in short: as §1
Cavia porcellus [13] = organism: Cavia porcellus; experiment: Allergic contact dermatitis in guinea pig at 7.6 umol (3 injections) and expressed as number of animals reading with a test intensity of 1; type: functional; in short: as §1
Cavia porcellus [14] = organism: Cavia porcellus; experiment: Ability to induce allergic contact dermatitis in guinea pig at 7.6 umol (3 injections)of the compound and expressed as no. of positive animals out of 16; type: functional; in short: as §1
Cavia porcellus [15] = organism: Cavia porcellus; experiment: Ability to induce allergic contact dermatitis in guinea pig at 3.8 umol (3 injections) and expressed as average skin reaction; type: functional; in short: as §1
Cavia porcellus [16] = organism: Cavia porcellus; experiment: Ability to induce allergic contact dermatitis in guinea pig at 3.8 umol (5 injections)of the compound and expressed as no. of positive animals out of 16; type: functional
Cavia porcellus [17] = organism: Cavia porcellus; experiment: Allergic contact dermatitis in guinea pig at 3.8 umol (3 injections) and expressed as number of animals reading with a test intensity of 1; type: functional; in short: as §1
Cavia porcellus [18] = organism: Cavia porcellus; experiment: Allergic contact dermatitis in guinea pig at 3.8 umol (5 injections) and expressed as number of animals reading with a test intensity of 1; type: functional; in short: as §2
Cavia porcellus [19] = organism: Cavia porcellus; experiment: Allergic contact dermatitis in guinea pig at 3.8 umol (3 injections) and expressed as number of animals reading with a test intensity of 2; type: functional; in short: as §1
Cavia porcellus [20] = organism: Cavia porcellus; experiment: Ability to induce allergic contact dermatitis in guinea pig at 3.8 umol (3 injections)of the compound and expressed as no. of positive animals out of 16; type: functional; in short: as §1
Cavia porcellus [21] = organism: Cavia porcellus; experiment: Allergic contact dermatitis in guinea pig at 7.6 umol (5 injections) and expressed as number of animals reading with a test intensity of 0; type: functional; in short: as §2
Cavia porcellus [22] = organism: Cavia porcellus; experiment: Allergic contact dermatitis in guinea pig at 14 umol (5 injections) and expressed as number of animals reading with a test intensity of 1; type: functional; in short: as §2
Cavia porcellus [23] = organism: Cavia porcellus; experiment: Ability to induce allergic contact dermatitis in guinea pig at 3.8 umol (5 injections)of the compound and expressed as no. of positive animals out of 8; type: functional; in short: as §2
Cavia porcellus [24] = organism: Cavia porcellus; experiment: Ability to induce allergic contact dermatitis in guinea pig at 14 umol (5 injections)of the compound and expressed as no. of positive animals out of 8; type: functional; in short: as §2
Cavia porcellus [25] = organism: Cavia porcellus; experiment: (§3) Ability to induce allergic contact dermatitis in guinea pig at 7.6 umol (5 injections) and expressed as average skin reaction; type: functional; in short: as §2
Cavia porcellus [26] = organism: Cavia porcellus; experiment: (§4) Allergic contact dermatitis in guinea pig at 7.6 umol (5 injections) and expressed as number of animals reading with a test intensity of 1; type: functional; in short: as §2
Cavia porcellus [27] = organism: Cavia porcellus; experiment: Ability to induce allergic contact dermatitis in guinea pig at 3.8 umol (3 injections)of the compound and expressed as no. of positive animals out of 8
Cavia porcellus [28] = organism: Cavia porcellus; experiment: Allergic contact dermatitis in guinea pig at 14 umol (5 injections) and expressed as number of animals reading with a test intensity of 0.5; type: functional; in short: as §2
Cavia porcellus [29] = organism: Cavia porcellus; experiment: Ability to induce allergic contact dermatitis in guinea pig at 7.6 umol (5 injections)of the compound and expressed as no. of positive animals out of 8; type: functional; in short: as §2
Cavia porcellus [30] = organism: Cavia porcellus; experiment: as §4; type: functional; in short: as §2; remark: listed apart in the source
Cavia porcellus [31] = organism: Cavia porcellus; experiment: Ability to induce allergic contact dermatitis in guinea pig at 14 umol (5 injections) and expressed as average skin reaction; type: functional; in short: as §2
Cavia porcellus [32] = organism: Cavia porcellus; experiment: Allergic contact dermatitis in guinea pig at 14 umol (5 injections) and expressed as number of animals reading with a test intensity of 0; type: functional; in short: as §2
Cavia porcellus [33] = organism: Cavia porcellus; experiment: Allergic contact dermatitis in guinea pig at 14 umol (5 injections) and expressed as number of animals reading with a test intensity of 2; type: functional; in short: as §2
Cavia porcellus [34] = organism: Cavia porcellus; experiment: Ability to induce allergic contact dermatitis in guinea pig at 14 umol (3 injections) and expressed as average skin reaction; type: functional; in short: as §1
Cavia porcellus [35] = organism: Cavia porcellus; experiment: Allergic contact dermatitis in guinea pig at 14 umol (3 injections) and expressed as number of animals reading with a test intensity of 1; type: functional; in short: as §1
Cavia porcellus [36] = organism: Cavia porcellus; experiment: Ability to induce allergic contact dermatitis in guinea pig at 14 umol (3 injections)of the compound and expressed as no. of positive animals out of 8; type: functional; in short: as §1
Cavia porcellus [37] = organism: Cavia porcellus; experiment: Allergic contact dermatitis in guinea pig at 14 umol (3 injections) and expressed as number of animals reading with a test intensity of 0; type: functional; in short: as §1
Cavia porcellus [38] = organism: Cavia porcellus; experiment: Allergic contact dermatitis in guinea pig at 14 umol (3 injections) and expressed as number of animals reading with a test intensity of 2; type: functional; in short: as §1
Cavia porcellus [39] = organism: Cavia porcellus; experiment: Allergic contact dermatitis in guinea pig at 14 umol (3 injections) and expressed as number of animals reading with a test intensity of 0.5; type: functional; in short: as §1
Cavia porcellus [40] = organism: Cavia porcellus; experiment: as §3; type: functional; in short: as §2; remark: listed apart in the source
Cavia porcellus [41] = organism: Cavia porcellus; experiment: Ability to induce allergic contact dermatitis in guinea pig at 3.8 umol (3 injections)of the compound and expressed as no. of positive animals out of 8; type: functional; in short: as §1
Cavia porcellus [42] = organism: Cavia porcellus; experiment: Allergic contact dermatitis in guinea pig at 7.6 umol (3 injections) and expressed as number of animals reading with a test intensity of 2; type: functional; in short: as §1
Cavia porcellus [43] = organism: Cavia porcellus; experiment: Ability to induce allergic contact dermatitis in guinea pig at 3.8 umol (5 injections) and expressed as no. of positive animals out of 8; type: functional; in short: as §2
Cavia porcellus [44] = organism: Cavia porcellus; experiment: Ability to induce allergic contact dermatitis in guinea pig at 7.6 umol (3 injections)of the compound and expressed as no. of positive animals out of 8; type: functional; in short: as §1

| Structure (SMILES) | Average skin reaction (Cavia porcellus [1]) | No. of animals (Cavia porcellus [3]) | No. of animals (Cavia porcellus [4]) | No. of animals (Cavia porcellus [5]) | No. of animals (Cavia porcellus [6]) | No. of animals (Cavia porcellus [7]) | No. of animals (Cavia porcellus [8]) | No. of animals (Cavia porcellus [9]) | No. of animals (Cavia porcellus [10]) | Average skin reaction (Cavia porcellus [11]) | No. of animals (Cavia porcellus [12]) | No. of animals (Cavia porcellus [13]) | Average skin reaction (Cavia porcellus [15]) | No. of animals (Cavia porcellus [17]) | No. of animals (Cavia porcellus [18]) | No. of animals (Cavia porcellus [19]) | further results |
| --- | --- | --- | --- | --- | --- | --- | --- | --- | --- | --- | --- | --- | --- | --- | --- | --- | --- |
| CCCCCCCCCCCCCCC[C@H]1CCC[C@@H](O)[C@@H]1O | 0.8 | 2 and 1 | 2 | 0 | 2 | 1 | 4 | 8 | 4 | 0.8 | 2 | 12 | 0.5 | 4 | 9 | 0 | No. of positive animals (Cavia porcellus [2]): 15; No. of positive animals (Cavia porcellus [14]): 14; No. of positive animals (Cavia porcellus [16]): 14; No. of positive animals (Cavia porcellus [20]): 12 |
| CCCCCCCCCC[C@H]1CCC[C@@H](O)[C@@H]1O |  |  |  | 0 | 2 | 0 | 4 | 3 | 4 | 0.5 |  |  | 0.3 | 1 | 2 | 0 | No. of animals (Cavia porcellus [21]): 2 and 1; No. of animals (Cavia porcellus [22]): 2; No. of positive animals (Cavia porcellus [23]): 6; No. of positive animals (Cavia porcellus [24]): 7; Average skin reaction (Cavia porcellus [25]): 0.5; No. of animals (Cavia porcellus [26]): 5; No. of positive animals (Cavia porcellus [27]): 4; No. of animals (Cavia porcellus [28]): 3; No. of positive animals (Cavia porcellus [29]): 6 and 7; No. of animals (Cavia porcellus [30]): 1; Average skin reaction (Cavia porcellus [31]): 0.9; No. of animals (Cavia porcellus [32]): 1; No. of animals (Cavia porcellus [33]): 2; Average skin reaction (Cavia porcellus [34]): 0.9; No. of animals (Cavia porcellus [35]): 2; No. of positive animals (Cavia porcellus [36]): 6; No. of animals (Cavia porcellus [37]): 2; No. of animals (Cavia porcellus [38]): 2; No. of animals (Cavia porcellus [39]): 2; Average skin reaction (Cavia porcellus [40]): 0.7 |
| CCCCCCCCCCCCCCC[C@H]1CCC[C@H](O)[C@@H]1O | 0.5 | 2 and 1 | 1 | 0 | 2 | 0 | 3 | 5 | 4 | 0.5 | 6 | 1 | 0.3 | 0 | 2 | 0 | No. of positive animals (Cavia porcellus [41]): 5; No. of animals (Cavia porcellus [42]): 0; No. of positive animals (Cavia porcellus [43]): 6; No. of positive animals (Cavia porcellus [44]): 7 |
